Laboratory results as given in ChEMBL document CHEMBL4825665, “Effective degradation of EGFRL858R+T790M mutant proteins by CRBN-based PROTACs through both proteosome and autophagy/lysosome degradation systems” (Eur J Med Chem, 2021).
Active and inactive are the calls of the source. The rule behind the calls is not given here.

Assays:
[1] = Antiproliferative activity against human PB1 cells assessed as inhibition of cell growth measured after 72 hrs by CCK-8 assay; type: functional, cell-based; conditions: PB1, 72 h
Procedure, shortened: (§1)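 Cells seeded at 3000 cells/well in 96-well plates and treated with graded compound concentrations one day later for 72 h. CCK-8 was added for 1–4 h and absorbance read at 450 nm. Lung cancer lines were kept in RPMI 1640 with 10% fetal calf serum at 37 °C and 5% CO₂.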

[2] = target: T1, Protein cereblon/Epidermal growth factor receptor (Homo sapiens, UniProt P00533+Q96SW2); experiment: Protac activity at CRBN/EGFR in human NCI-H1975 cells assessed as induction of EGFR degradation by Western blot assay; type: cell-based
[3] = tested on: Protein cereblon/Epidermal growth factor receptor (Homo sapiens), P00533+Q96SW2 [L858R,T790M]; experiment: Protac activity at CRBN/EGFR L858R/T790M mutant in human NCI-H1975 cells assessed as induction of EGFR degradation at 30 to 500 nM by Western blot assay; type: cell-based; conditions: dose 30-500 nM, time 16-48 hrs, TDE = time-dependent effect
[4] = tested on: Protein cereblon/Epidermal growth factor receptor (Homo sapiens), P00533+Q96SW2 [L858R,T790M]; experiment: Protac activity at CRBN/EGFR L858R/T790M mutant in human NCI-H1975 cells assessed as induction of EGFR degradation at 300 nM incubated for 24 hrs followed by compound washout and measured 72 hrs after drug removal by Western blot assay; type: cell-based
Procedure, shortened: (§2)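 H1975 cells were treated with 300 nM PROTAC for 24 h. Medium was removed, cells were washed 3 times with PBS, and fresh RPMI 1640 with 10% fetal calf serum was added. Cells were harvested at time points up to 72 h after drug removal, and total EGFR was measured by Western blot.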

NCI-H1975 [5] = experiment: Antimigratory activity in human NCI-H1975 cells expressing EGFR L858R/T790M mutant at 500 nM measured after 24 hrs by wound healing assay; type: functional, cell-based
Procedure, shortened: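 H1975 cells seeded in 24-well plates, scratched at confluence with a pipette tip 24 h later and washed three times with PBS. Then incubated with degrader at 300 or 500 nM. Six photos per well taken at set time points, and the uncovered wound area quantified.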

HEK-293T = experiment: Cytotoxicity against human HEK293T cells assessed as inhibition of cell growth measured after 72 hrs by CCK-8 assay; type: cell-based; procedure, shortened: as §1
[6] = tested on: Protein cereblon/Epidermal growth factor receptor (Homo sapiens), P00533+Q96SW2 [L858R,T790M]; experiment: Protac activity at CRBN/EGFR L858R/T790M mutant in human NCI-H1975 cells assessed as increase in ratio of LC3B2 to LC3B1 at 30 to 300 nM preincubated for 2 hrs in presence of Rapamycin and measured after 16 hrs by Western blot assay; type: cell-based; conditions: dose 30-300 nM, time 18.0 hrs
Procedure, shortened: (§3)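 H1975 cells in RPMI 1640 with 10% serum. Autophagy was read by Western blot as the LC3B II/LC3B I ratio. Serum-free medium and rapamycin served as autophagy-inducing positive controls, and rapamycin was also combined with degrader. Where pretreatment applied, compounds were added for 2 h before a 16 h PROTAC treatment.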

HCC827 = experiment: Antiproliferative activity against human HCC827 cells assessed as inhibition of cell growth measured after 72 hrs by CCK-8 assay; type: functional, cell-based; conditions: HCC827, 72 h; procedure, shortened: as §1
[7] = target: T1, Protein cereblon/Epidermal growth factor receptor; experiment: Protac activity at CRBN/EGFR in human PB1 cells assessed as induction of EGFR degradation by Western blot assay; type: cell-based
[8] = tested on: Protein cereblon/Epidermal growth factor receptor (Homo sapiens), P00533+Q96SW2 [L858R,T790M]; experiment: Protac activity at CRBN/EGFR L858R/T790M mutant in human NCI-H1975 cells assessed as increase in ratio of LC3B2 to LC3B1 under serum starvation condition at 0.3 uM measured after 16 hrs by Western blot assay; type: cell-based; procedure, shortened: as §3
[9] = tested on: Protein cereblon/Epidermal growth factor receptor (Homo sapiens), P00533+Q96SW2 [L858R,T790M]; experiment: Protac activity at CRBN/EGFR L858R/T790M mutant in human NCI-H1975 cells assessed as induction of EGFR degradation at 300 nM measured after 8 to 72 hrs by Western blot assay relative to control; type: cell-based; conditions: time 8-72 hrs
NCI-H1975 [10] = experiment: Induction of apoptosis in human NCI-H1975 cells expressing EGFR L858R/T790M mutant assessed as decrease in number of viable cells measured after 72 hrs by Annexin-V/FITC staining based flow cytometry method; type: functional, cell-based
Procedure, shortened: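 H1975 cells (8 × 10⁴/well, 12-well plates) treated one day after seeding at graded concentrations for 72 h. Collected, stained with Annexin V-FITC, and apoptosis measured by flow cytometry.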

[11] = tested on: Protein cereblon/Epidermal growth factor receptor (Homo sapiens), P00533+Q96SW2 [L858R,T790M]; experiment: Protac activity at CRBN/EGFR L858R/T790M mutant in human NCI-H1975 cells assessed as induction of EGFR degradation at 0.3 uM pre-incubated for 2 hrs in the presence of MLN4924 and measured after 16 hrs by Western blot assay; type: cell-based; conditions: time 18.0 hrs
[12] = tested on: Protein cereblon/Epidermal growth factor receptor (Homo sapiens), P00533+Q96SW2 [L858R,T790M]; experiment: Protac activity at CRBN/EGFR L858R/T790M mutant in human NCI-H1975 cells assessed as increase in ratio of LC3B2 to LC3B1 at 30 to 300 nM measured after 16 hrs by Western blot assay; type: cell-based; conditions: dose 30-300 nM; procedure, shortened: as §3
[13] = tested on: Protein cereblon/Epidermal growth factor receptor (Homo sapiens), P00533+Q96SW2 [UNDEFINED MUTATION]; experiment: Protac activity at CRBN/EGFR exon19 deletion/T790M mutant in human PC-9 cells transfected with BRCA1 assessed as induction of EGFR degradation at 1 to 1000 nM measured after 16 hrs by Western blot assay; type: cell-based; conditions: dose 1-1000 nM
Procedure, shortened: (§4)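 Cells seeded at 1-3X10^5/well and treated one day later with compounds at the concentrations and times given. Lysed in RIPA buffer with protease inhibitors. 15 µg protein run on 8% SDS-PAGE, transferred to nitrocellulose, probed for EGFR or phospho-EGFR, ECL detection. Lung lines kept in RPMI 1640 with 10% fetal calf serum, 37 °C, 5% CO2. DC50 is an estimated value. Repeated more than 3 times.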

PC-9 = experiment: Antiproliferative activity against human PC-9 cells assessed as inhibition of cell growth measured after 72 hrs by CCK-8 assay; type: functional, cell-based; conditions: PC-9, 72 h; procedure, shortened: as §1
[14] = tested on: Protein cereblon/Epidermal growth factor receptor (Homo sapiens), P00533+Q96SW2 [L858R,T790M]; experiment: Protac activity at CRBN/EGFR L858R/T790M mutant in human NCI-H1975 cells assessed as induction of EGFR degradation at 300 nM pretreated for 24 hrs followed by compound washout and subsequent addition of fresh medium by Western blot assay relative to control; type: cell-based; procedure, shortened: as §2
BaF3 = experiment: Antiproliferative activity against mouse BaF3 cells assessed as inhibition of cell growth measured after 72 hrs by CCK-8 assay; type: functional, cell-based; conditions: BaF3, 72 h; procedure, shortened: as §1
NCI-H1975 [15] = experiment: Cell cycle arrest in human NCI-H1975 cells expressing EGFR L858R/T790M mutant assessed as decrease of cell population in S phase at […] measured after 48 hrs by RNaseA/propidium iodide staining based flow cytometry; type: functional; conditions: dose lower 0.03 nM
Procedure, shortened: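 H1975 cells (1 × 10⁵/well, 6-well plates) treated one day after seeding at the indicated concentrations for 48 h. Washed in cold PBS, fixed in cold ethanol at −20 °C for over 24 h, then stained with PI/RNase for 30 min at 37 °C in the dark. Phase distribution measured by flow cytometry.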

[16] = tested on: Epidermal growth factor receptor (Homo sapiens), P00533 [L858R,T790M]; experiment: Inhibition of EGFR L858R/T790M mutant phosphorylation in human NCI-H1975 cells at 1 to 100 nM measured after 16 hrs by Western blot assay; type: cell-based; conditions: dose 1-100 nM; procedure, shortened: as §4

C=CC(=O)Nc1cc2c(Nc3ccc(F)c(Cl)c3)ncnc2cc1OCCCN1CCN(C(=O)CCCCCCNc2cccc3c2C(=O)N(C2CCC(=O)NC2=O)C3=O)CC1 (stereo not given)
IC50 [1]: 89.5 nM
DC50 [2]: < 30 nM
Activity [3]: Tde
Activity [4]: Active
Activity (NCI-H1975 [5]): Active
IC50 (HEK-293T): > 10000 nM
Activity [6]: Active
IC50 (HCC827): 1.15 nM
DC50 [7]: Not Active
Activity [8]: Active
Activity [9]: 98%
Activity (NCI-H1975 [10]): Dose-Dependent Effect
Activity [11]: inactive
Activity [12]: Active
Activity [13]: inactive
IC50 (PC-9): 3.94 nM
Activity [14]: Active
IC50 (BaF3): 51.3 nM
Activity (NCI-H1975 [15]): Active
Activity [16]: Active

C=CC(=O)Nc1cc2c(Nc3ccc(F)c(Cl)c3)ncnc2cc1OCCCN1CCN(C(=O)CCCCCNc2cccc3c2C(=O)N(C2CCC(=O)NC2=O)C3=O)CC1 (stereo not given)
IC50 [1]: 45 nM
DC50 [2]: 30 nM
Activity [3]: Tde
Activity [4]: Active
Activity (NCI-H1975 [5]): Active
IC50 (HEK-293T): > 10000 nM
Activity [6]: Active
IC50 (HCC827): 2.12 nM
DC50 [7]: Not Active
Activity [8]: Active
Activity [9]: 98%
Activity (NCI-H1975 [10]): Dose-Dependent Effect
Activity [11]: inactive
Activity [12]: Active
Activity [13]: inactive
IC50 (PC-9): 2.6 nM
Activity [14]: Active
IC50 (BaF3): 71.3 nM
Activity (NCI-H1975 [15]): Active
Activity [16]: Active
